The target of data set [1] is T1, Phosphatidylinositol 4-kinase, PI4K (Homo sapiens, UniProt Q9BTU6+Q8TCG2+Q9UBF8+P42356). Format: protein assay.
The target in data set [2] is T1, Phosphatidylinositol 4-kinase, PI4K. Put plainly: Binding affinity (Ki) against human phosphatidylinositol 4-kinase. In kind it is protein assay. In outline: (§1)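 Human erythrocyte plasma membranes (0.36 mg protein) were incubated with PI (0.12 mM, [2-3H]PI tracer), ATP at 100 µM, ouabain, vanadate, DTT, 0.6% Triton X-100, MgCl2, EGTA, KCl/NaCl and HEPES pH 7.4 for 10 min at 30 °C. Lipids were extracted and deacylated, and the aqueous phase collected. Compounds were screened at 500 µM, then IC50 fitted from single dose-response curves. Ki = IC50/(1+[S]/Km), with ATP Km 221.5 µM.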

Data set [3] can be described thus: Vmax value was determined. In kind it is ADME.
The subject of another data set is Nc1[nH]cnc2ncnc1-2. Put plainly: (§2) Inhibition of Phosphatidylinositol 4-kinase at the ATP binding site. In kind it is protein assay. As to conditions: Homo sapiens. Put shortly: as §1
Data set [4] has as its system Nc1ncnc2c1ncn2[C@@H]1O[C@H](CO)[C@@H](O)[C@H]1O. The data set is described as §2. In kind it is protein assay. As to conditions: Homo sapiens. Put shortly: as §1
A further data set has as its system CCn1cnc2c(N)ncnc21. The data set is described as §2. As to conditions: Homo sapiens. Format: protein assay. Put shortly:
as §1

For data set [5], the system named is c1ccc(CNc2ncnc3[nH]cnc23)cc1. The description is as §2. As to conditions: Homo sapiens. In kind it is protein assay. In outline: as §1
A further data set relates to Nc1ncnc2c1ncn2C1CCCO1. Described as §2. Particulars: Homo sapiens. Format: protein assay. In outline: as §1

Compound `CCC(CC)(CC)n1cnc2c(N)ncnc21` yielded an IC50 in data set [1] of 134.1 µM. The Ki in data set [2] stood at 93.7 µM.

In data set [1], `CCn1cnc2c(N)ncnc21` returned an IC50 of 32.4 µM. This compound yielded a Ki in data set [2] of 25.5 µM. Also, the Vmax in data set [3] is 20800 c.p.m.

`Cc1ccccc1-n1cnc2c(N)ncnc21` displayed an IC50 in data set [1] of 23.6 µM. The compound further registered a Ki in data set [2] of 16.5 µM.

Regarding `Nc1ncnc2c1ncn2-c1cccc2ccccc12`, the IC50 in data set [1] turned out to be 78.8 µM. This compound also came in with a Ki in data set [2] of 54.4 µM.

In turn, `Nc1ncnc2c1ncn2C12CC3CC(CC(C3)C1)C2` came in with a 50% inhibitory concentration (IC50) in data set [1] of 6 µM. The compound also yielded a Ki in data set [2] of 4.1 µM.

For `Nc1nc2ncnc-2c[nH]1` [2-AMINOPURINE], the IC50 in data set [1] came to 341.6 µM. The same compound returned a Ki in data set [2] of 235.4 µM.

In data set [1], `Nc1[nH]cnc2nc(-c3cccc4ccccc34)nc1-2` displayed an IC50 of 129.8 µM. This compound also returned an inhibition constant Ki in data set [2] of 89.5 µM.

In data set [1], `COc1ccc(-n2cnc3c(N)ncnc32)cc1` yielded an IC50 of 21.9 µM. In data set [2], this compound gave a Ki of 15.2 µM.

In data set [1], `CN(C)c1ncnc2nc[nH]c12` [DIMETHYLADENINE] returned an IC50 of 218 µM. For the same compound, the Ki in data set [2] was found to be 150.2 µM.

As for `Nc1ncnc2c1ncn2[C@@H]1O[C@H](CO)[C@@H](O)[C@H]1O` [ADENOSINE], in data set [1], the IC50 was 30.3 µM. Moreover, the inhibition constant Ki in data set [2] turned out to be 19.2 µM. In addition, the Vmax in data set [3] is on record as 31400 c.p.m.

The compound `Nc1ncnc2c1nc1n2CCCC1` returned an IC50 in data set [1] of 52.4 µM. In data set [2], this compound came in with a Ki of 35.8 µM.

`Nc1ncnc2c1ncn2-c1ccccc1F` registered an IC50 in data set [1] of 11.9 µM. In data set [2], the Ki was determined as 8.3 µM.

In the case of `Nc1ncnc2ccccc12` [4-AMINOQUINAZOLINE], the IC50 in data set [1] was 91.7 µM. This compound also yielded a Ki in data set [2] of 63.4 µM.

As for `Cc1nc2c(N)ncnc2n1-c1ccccc1`, the IC50 in data set [1] is 16.4 µM. In addition, the Ki in data set [2] is 11 µM.

In data set [1], `Nc1ncnc2scnc12` displayed an IC50 of 116.9 µM. This compound also displayed a Ki in data set [2] of 80.6 µM.

In data set [1], `Nc1ncnc2c1ncn2C1CCCO1` (stereo not drawn) gave an IC50 of 28.2 µM. This compound also came in with a Ki in data set [2] of 21.2 µM. For the same compound, the Vmax in data set [3] amounted to 25800 c.p.m.

In turn, `Nc1nc(N)c2[nH]c(-c3ccccc3)nc2n1` displayed an IC50 in data set [1] of 199.5 µM. The compound further had a Ki in data set [2] of 137.7 µM.

Regarding `Cl.Nc1[nH]cnc2nc(NCc3ccccc3)nc1-2`, the IC50 in data set [1] was 133 µM. The Ki in data set [2] is 91.7 µM.

Turning to `Nc1ncnc2[nH]ncc12`, the 50% inhibitory concentration (IC50) in data set [1] was 144.9 µM. Also, the Ki in data set [2] turned out to be 99.9 µM.

In the case of `Nc1ncnc2c1ncn2-c1ccccc1`, in data set [1], the IC50 was found to be 15.4 µM. Further, in data set [2], the Ki came to 10.3 µM.

As for `CC(C)n1cnc2c(N)ncnc21`, the IC50 in data set [1] was 14.9 µM. Also, the Ki in data set [2] was determined as 10.3 µM.

Turning to `CCCCCc1nc2[nH]cnc(N)c-2n1`, in data set [1], the IC50 worked out at 68.9 µM. Besides, in data set [2], the Ki worked out at 47.5 µM.

`Nc1ncnc2c1ncn2C1CCCCCC1` registered an IC50 in data set [1] of 7.2 µM. In addition, in data set [2], the Ki is 5 µM.

Regarding `Nc1ncnc2c1ncn2-c1cccnc1`, the IC50 in data set [1] worked out at 46.2 µM. This compound displayed a Ki in data set [2] of 31.8 µM.

Regarding `Nc1ncnc2c1ncn2C1CCCC1`, the IC50 in data set [1] is 8.7 µM. In data set [2], this compound had a Ki of 6 µM.

As for `CC(C)(C)c1ccc(-n2cnc3c(N)ncnc32)cc1`, the IC50 in data set [1] turned out to be 46.1 µM. In data set [2], this compound gave a Ki of 31.7 µM.

Compound `CC(C)(C)Cn1cnc2c(N)ncnc21` registered an IC50 in data set [1] of 12.8 µM. For the same compound, in data set [2], the Ki came out at 9 µM.

`COc1cccc(-n2cnc3c(N)ncnc32)c1` registered an IC50 in data set [1] of 22.9 µM. Further, the inhibition constant (Ki) in data set [2] stood at 15.8 µM.

`CCCCCc1nc2c(N)ncnc2n1CCCCC` had an IC50 in data set [1] of 126.5 µM.

`Nc1ncnc2c1cnn2-c1ccccc1` had a half-maximal inhibitory concentration (IC50) in data set [1] of 16.1 µM. In addition, the Ki in data set [2] is 11 µM.

In data set [1], `Nc1[nH]cnc2nc(-c3ccccn3)nc1-2` registered an IC50 of 75.6 µM. In data set [2], this compound returned an inhibition constant (Ki) of 52.3 µM.

For the compound `Cn1cnc2c(N)ncnc21`, the IC50 in data set [1] came out at 161 µM. The Ki in data set [2] was determined as 110.9 µM.

For `Nc1ncnc2cc3ccccc3cc12`, the IC50 in data set [1] was found to be 33 µM. The Ki in data set [2] is 22.7 µM.

`CC(C)(C)n1cnc2c(N)ncnc21` showed an IC50 in data set [1] of 10.2 µM. In data set [2], this compound came in with an inhibition constant Ki of 6.9 µM.

Regarding “Phosphatidylinositol 4-kinase, PI4K (Homo sapiens) (from UniProt Q9BTU6+Q8TCG2+Q9UBF8+P42356)”, the Km in the data set with Nc1[nH]cnc2ncnc1-2 was 297 µM; in data set [4] it was 179 µM; with CCn1cnc2c(N)ncnc21, 257 µM; in data set [5], 239 µM; in the data set on Nc1ncnc2c1ncn2C1CCCO1, 262 µM.

`CC1(C)O[C@@H]2[C@H](O1)[C@@H](CO)O[C@H]2n1cnc2c(N)ncnc21` gave a 50% inhibitory concentration (IC50) in data set [1] of 12.1 µM. Moreover, the Ki in data set [2] is 8.4 µM.

`Cn1ncc2c(N)ncnc21` yielded an IC50 in data set [1] of 82.5 µM. Further, the inhibitory constant (Ki) in data set [2] turned out to be 56.8 µM.

In data set [1], `Nc1ncnc2c1ncn2-c1ccc(Cl)cc1` yielded an IC50 of 41.1 µM. In data set [2], this compound had a Ki of 28.2 µM.

As for `Nc1ncnc2c1ncn2[C@@H]1O[C@H](COP(=O)(O)OP(=O)(O)O)[C@@H](O)[C@H]1O` [ADENOSINE DIPHOSPHATE], in data set [1], the IC50 came out at 145.3 µM. In data set [2], this compound returned a Ki of 100.1 µM.

Turning to `CC1(n2cnc3c(N)ncnc32)CCCCC1`, the IC50 in data set [1] was 7.2 µM. Moreover, the Ki in data set [2] is 5 µM.

`Nc1ncnc2c1ncn2C1O[C@H](CI)[C@@H](O)[C@H]1O` (stereo partly drawn) came in with an IC50 in data set [1] of 23.1 µM. In data set [2], the Ki stood at 15.9 µM.

The compound `Cc1nc2[nH]cnc(N)c-2n1` registered an IC50 in data set [1] of 195.4 µM. In data set [2], this compound returned a Ki of 134.3 µM.

The compound `Nc1ncnc2[nH]c(-c3ccccc3)nc12` gave a concentration for half-maximal inhibition (IC50) in data set [1] of 48.8 µM. This compound also came in with an inhibition constant (Ki) in data set [2] of 33.6 µM.

For `Cn1c(-c2ccccc2)nc2c(N)ncnc21`, in data set [1], the IC50 came out at 34.9 µM. Moreover, in data set [2], the Ki is 24.1 µM.

Compound `Nc1ncnc2c1ncn2-c1cccc(F)c1` registered an IC50 in data set [1] of 25.6 µM. For the same compound, in data set [2], the Ki stood at 17.9 µM.

In data set [1], `Cl.Nc1ncnc2nc[nH]c12` gave a half-maximal inhibitory concentration (IC50) of 182.6 µM. The same compound came in with a Ki in data set [2] of 85.8 µM. In data set [3], the Vmax was 22800 c.p.m.

`Nc1nc(N)c2nc[nH]c2n1.O=S(=O)(O)O` had an IC50 in data set [1] of 146.8 µM. In data set [2], the inhibition constant Ki was 101.2 µM.

On to `CCCCCc1nc2c(N)ncnc2n1-c1ccccc1`, for which the IC50 in data set [1] was found to be 51.9 µM. This compound gave a Ki in data set [2] of 35.8 µM.

Compound `Nc1ncnc2c1nc(-c1ccccc1)n2-c1ccccc1` displayed an IC50 in data set [1] of 16.4 µM. Further, in data set [2], the Ki came to 11 µM.

`Nc1ncnc2c1ncn2C1CCCCC1` showed a half-maximal inhibitory concentration (IC50) in data set [1] of 6 µM. In addition, the Ki in data set [2] was found to be 3.7 µM.

In turn, `Nc1ncnc2c1ncn2Cc1ccccc1` [9-BENZYL-9H-ADENINE] returned an IC50 in data set [1] of 84.4 µM. In addition, the Ki in data set [2] is 57.9 µM.

Consider `Cl.Nc1ncnc2nc(Br)[nH]c12`, for which the IC50 in data set [1] is 215.3 µM. Besides, the Ki in data set [2] is 148.4 µM.

`c1ccc(CNc2ncnc3nc[nH]c23)cc1` [6-BENZYLAMINOPURINE]: the IC50 in data set [1] turned out to be 240.4 µM. Besides, in data set [2], the Ki is 199 µM. Besides, the Vmax in data set [3] is on record as 25800 c.p.m.

The IC50 is the concentration at which inhibition is half-maximal. A word on the Ki: it is the dissociation constant of the complex between target and ligand, obtained from inhibition or displacement. As a reminder, the Km is the substrate concentration at which the rate is half of its maximum.

The values are drawn from ChEMBL document CHEMBL1124860, “Purine derivatives as competitive inhibitors of human erythrocyte membrane phosphatidylinositol 4-kinase” (J Med Chem, 1990).
